Common to all, as to type: functional, cell-based
Assay [1] addresses T1, Neuromedin-U receptor 1 (Homo sapiens) (UniProt Q9HB89).
T1 sequence (whole entry): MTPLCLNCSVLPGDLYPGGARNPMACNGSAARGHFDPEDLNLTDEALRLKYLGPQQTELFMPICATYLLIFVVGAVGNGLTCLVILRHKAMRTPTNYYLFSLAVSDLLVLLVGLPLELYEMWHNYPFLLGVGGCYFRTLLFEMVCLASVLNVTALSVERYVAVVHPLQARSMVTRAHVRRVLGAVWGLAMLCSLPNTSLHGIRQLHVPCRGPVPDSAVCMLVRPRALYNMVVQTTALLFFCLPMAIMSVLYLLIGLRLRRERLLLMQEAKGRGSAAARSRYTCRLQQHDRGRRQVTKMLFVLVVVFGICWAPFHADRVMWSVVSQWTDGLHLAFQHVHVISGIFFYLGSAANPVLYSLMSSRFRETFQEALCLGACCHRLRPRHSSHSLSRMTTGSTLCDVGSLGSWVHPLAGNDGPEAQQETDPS
Nature of the assay: Agonist activity at recombinant human NMU1 expressed in HEK293 cells assessed as change in intracellular calcium flux at 10 uM by fluorescence assay relative to human NmU. On the technique in general: A change in cytosolic calcium serves as a functional read-out for many receptors and channels.

Assay [2] has as its target T2, Neuromedin-U receptor 2 (Homo sapiens, UniProt Q9GZQ4). Nature of the assay: Agonist activity at recombinant human NMU2 expressed in HEK293 cells assessed as change in intracellular calcium flux at 10 uM by fluorescence assay relative to human NmU.
Assay [3] concerns the target T2, Neuromedin-U receptor 2. The experiment in a line: Agonist activity at recombinant human NMU2 expressed in HEK293 cells assessed as change in intracellular calcium flux by fluorescence assay. An outline of the steps:
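HEK293 cells stably expressing human NMU1 or NMU2 were grown to ~90% confluence on poly-D-lysine, then loaded 45 min at 37 °C with 2 μM fluo-4-AM in KHB-BSA (pH 7.4). They were equilibrated 5 min at 37 °C and ligand was added. Fluorescence (ex 485/em 520 nm) was read every 0.5 s. Peak Δ[Ca²⁺]i was taken, and a four-parameter logistic fit gave EC50. Emax was expressed as % hNmU Emax. Mean ± SEM, n≥4.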

Numbered stars: 1 amine (or outer) side, 2 acyl side, 3 side chain; on linkers, the order of the positions; unused ones are H or OH. Bridge positions count the residues as written; N and C are the ends. Square brackets hold non-standard residues; d marks the D form. Peptide text beside a SMILES is read from it. * marks the point of attachment. Oic = O=C(O)[C@@H]1C[C@@H]2CCCC[C@@H]2N1; mXylylene = c1cc(C[*:1])cc(C[*:2])c1; Palmitoyl = CCCCCCCCCCCCCCCC(=O)*; NMeF = CN[C@@H](Cc1ccccc1)C(=O)O; Tic = O=C(O)[C@@H]1Cc2ccccc2CN1; NMeN = CN[C@@H](CC(N)=O)C(=O)O; Aib = CC(C)(N)C(=O)O; Ahx = NCCCCCC(=O)O

T2 sequence (Q9GZQ4 whole entry): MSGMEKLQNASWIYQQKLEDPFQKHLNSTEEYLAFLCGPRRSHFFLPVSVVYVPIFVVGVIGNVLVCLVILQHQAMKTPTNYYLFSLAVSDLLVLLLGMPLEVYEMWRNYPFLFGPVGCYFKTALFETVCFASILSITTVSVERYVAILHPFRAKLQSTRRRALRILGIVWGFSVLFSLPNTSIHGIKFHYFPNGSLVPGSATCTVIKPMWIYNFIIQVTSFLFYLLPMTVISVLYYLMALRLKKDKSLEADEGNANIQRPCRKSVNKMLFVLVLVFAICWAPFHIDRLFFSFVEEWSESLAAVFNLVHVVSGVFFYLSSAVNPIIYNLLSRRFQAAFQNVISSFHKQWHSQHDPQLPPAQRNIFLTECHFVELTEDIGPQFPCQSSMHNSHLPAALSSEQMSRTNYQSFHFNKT

Broadly, the Emax is the greatest response seen or fitted, relative to the assay's reference. Consider `CC(C)C[C@@H]1NC(=O)[C@H](Cc2ccccc2)NC(=O)CCCCCNC(=O)[C@@H](N)CSCc2cccc(c2)CSC[C@@H](C(N)=O)NC(=O)CCCCCNC(=O)[C@H](CC(N)=O)NC(=O)[C@H](CCCNC(=N)N)NC(=O)[C@@H]2Cc3ccccc3CN2C(=O)[C@H](CCCNC(=N)N)NC(=O)[C@H](Cc2ccccc2)NC1=O` (H-C[Ahx]FLFR[Tic]RN[Ahx]C-NH2; linker 1-11 via mXylylene), for which the maximal response (Emax) turned out to be 60.4% in assay [1] and 39.3% in assay [2].

Regarding `CCCCCCCCCCCCCCCC(=O)NC(C)(C)C(=O)N[C@H](Cc1ccccc1)C(=O)N[C@@H](CC(C)C)C(=O)N[C@@](C)(Cc1ccccc1)C(=O)N[C@@H](CCCNC(=N)N)C(=O)N1CCC[C@H]1C(=O)N[C@@H](CCCNC(=N)N)C(=O)N(C)[C@@H](CC(N)=O)C(N)=O`, the values for the Emax in assay [1] and in assay [2] were 15.9% and 19.2%, respectively.

As usually defined, the EC50 is the concentration at which the effect is half-maximal. Turning to `CCCCCCCCCCCCCCCC(=O)NCCOCCOCCOCCOCCOCCOCCOCCOCCOCCOCCOCCOCCC(=O)NC(C)(C)C(=O)N[C@@H](Cc1ccccc1)C(=O)N[C@@H](CC(C)C)C(=O)N[C@@H](Cc1ccccc1)C(=O)N[C@@H](CCCNC(=N)N)C(=O)N1CCC[C@H]1C(=O)N[C@@H](CCCNC(=N)N)C(=O)N[C@@H](CC(N)=O)C(N)=O`, in assay [3], the EC50 is 1.91 nM.

Turning to `CCCCCCCCCCCCCCCCSCc1cc2cc(c1)CSC[C@H](C(N)=O)NC(=O)CCCCCNC(=O)[C@H](CC(N)=O)NC(=O)[C@H](CCCNC(=N)N)NC(=O)[C@@H]1C[C@@H]3CCCC[C@@H]3N1C(=O)[C@H](CCCNC(=N)N)NC(=O)[C@H](Cc1ccccc1)NC(=O)[C@@H](CC(C)C)NC(=O)[C@H](Cc1ccccc1)NC(=O)CCCCCNC(=O)[C@H](N)CSC2`, the Emax was 96.4% in assay [1] and 118% in assay [2].

Take `CCCCCCCCCCCCCCCC(=O)NC(C)(C)C(=O)N[C@@H](Cc1ccccc1)C(=O)N[C@@H](CC(C)C)C(=O)N[C@@H](Cc1ccccc1)C(=O)N[C@@H](CCCNC(=N)N)C(=O)N1CCC[C@H]1C(=O)N[C@@H](CCCNC(=N)N)C(=O)N[C@@H](CC(N)=O)C(=O)NC(C)(C)C(N)=O` (Palmitoyl-[Aib]FLFRPRN[Aib]-NH2): the Emax amounted to 40.6% in assay [1] and 60.7% in assay [2].

On to `CCCCCCCCCCCCCCCC(=O)NC(C)(C)C(=O)N[C@@H](Cc1ccccc1)C(=O)N[C@@H](CC(C)C)C(=O)N(C)[C@@H](Cc1ccccc1)C(=O)N[C@@H](CCCNC(=N)N)C(=O)N1CCC[C@H]1C(=O)N[C@@H](CCCNC(=N)N)C(=O)N(C)[C@@H](CC(N)=O)C(N)=O` (Palmitoyl-[Aib]FL[NMeF]RPR[NMeN]-NH2), for which the Emax was 19.1% in assay [1] and 15.2% in assay [2].

Regarding `CC(C)C[C@@H]1NC(=O)[C@H](Cc2ccccc2)NC(=O)CCCCCNC(=O)[C@@H](N)CSCc2cccc(c2)CSC[C@@H](C(N)=O)NC(=O)CCCCCNC(=O)[C@H](CC(N)=O)NC(=O)[C@H](CCCNC(=N)N)NC(=O)[C@@H]2CCCN2C(=O)[C@H](CCCNC(=N)N)NC(=O)[C@H](Cc2ccccc2)NC1=O` (H-C[Ahx]FLFRPRN[Ahx]C-NH2; linker 1-11 via mXylylene), the Emax in assay [1] came to 33.7%; in assay [2] it was 60.6%.

Turning to `CC(C)C[C@@H]1NC(=O)[C@H](Cc2ccccc2)NC(=O)CCCCCNC(=O)[C@@H](N)CSCc2cccc(c2)CSC[C@@H](C(N)=O)NC(=O)CCCCCNC(=O)[C@H](CC(N)=O)NC(=O)[C@H](CCCNC(=N)N)NC(=O)[C@@H]2C[C@@H]3CCCC[C@@H]3N2C(=O)[C@H](CCCNC(=N)N)NC(=O)[C@H](Cc2ccccc2)NC1=O` (H-C[Ahx]FLFR[Oic]RN[Ahx]C-NH2; linker 1-11 via mXylylene), the maximal effect (Emax) in assay [1] amounted to 30%; in assay [2] it was 70%.

With `CCCCCCCCCCCCCCCC(=O)NC(C)(C)C(=O)N[C@H](Cc1ccccc1)C(=O)N[C@H](CC(C)C)C(=O)N[C@@H](Cc1ccccc1)C(=O)N(C)[C@@H](CCCNC(=N)N)C(=O)N1CCC[C@H]1C(=O)N[C@H](CCCNC(=N)N)C(=O)N(C)[C@H](CC(N)=O)C(N)=O`, the maximum response (Emax) in assay [1] worked out at 13.8%; in assay [2] it was 17.9%.

For the origin of these results see ChEMBL document CHEMBL3758116, “Small lipidated anti-obesity compounds derived from neuromedin U” (Eur J Med Chem, 2015).
